Measurements from ChEMBL document CHEMBL3102784, “Salicylanilide diethyl phosphates: synthesis, antimicrobial activity and cytotoxicity” (Bioorg Med Chem, 2014).
Values after ≈ are worked out from the molar mass of the structure shown. Active and inactive are the calls of the source. The calls are words filed in the database; no cut-off is given here.

Tests used:
[1] = test system: Aspergillus fumigatus; test: Antifungal activity against Aspergillus fumigatus 231 after 48 hrs by broth microdilution method; type: functional; conditions: Aspergillus fumigatus, 231, 48 h
Summary of the method: (§1)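 Broth microdilution in RPMI 1640 with glutamine, fluconazole as reference. For yeasts, MIC is ≥80% growth reduction (IC80) versus control. For filamentous fungi, the value is expressed as IC50. Readings at 24 and 48 h.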

[2] = test system: Pichia kudriavzevii; test: Antifungal activity against Candida krusei E28 after 48 hrs by broth microdilution method; type: functional; conditions: E28, 48 h; summary of the method: as §1
[3] = test system: Lichtheimia corymbifera; test: Antifungal activity against Absidia corymbifera 272 after 48 hrs by broth microdilution method; type: functional; conditions: Lichtheimia corymbifera, 272, 48 h; summary of the method: as §1
[4] = test system: Candida albicans; test: Antifungal activity against Candida albicans ATCC 44859 after 24 hrs by broth microdilution method; type: functional; conditions: ATCC 44859, 24 h; summary of the method: as §1
[5] = test system: Trichosporon asahii; test: Antifungal activity against Trichosporon asahii 1188 after 48 hrs by broth microdilution method; type: functional; conditions: Trichosporon asahii, 1188, 48 h; summary of the method: as §1
[6] = test system: Mycobacterium kansasii; test: Antimycobacterial activity against Mycobacterium kansasii 6509/96 after 21 days; type: functional; conditions: 6509/96, 504 h
Summary of the method: (§2)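 Micromethod MIC in Šula's semisynthetic medium at 37 °C. Compounds added in DMSO at 1000 down to 0.032 µmol/L. Isoniazid standard in sterile water at 0.5–250 µmol/L. Inocula: H37Rv 10^3, M. avium 10^5, M. kansasii 10^4. Read at 14 and 21 d, plus 7 d for M. kansasii.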

[7] = test system: Nakaseomyces glabratus; test: Antifungal activity against Candida glabrata 20/I at 500 micromol/L after 24 to 48 hrs by broth microdilution method; type: functional, organism-based; summary of the method: as §1
[8] = test system: Mycobacterium avium; test: Antimycobacterial activity against isoniazid, rifampicin, ethambutol and ofloxacin-resistant Mycobacterium avium My 330/88 after 14 days; type: functional; conditions: My 330/88, 336 h; summary of the method: as §2
[9] = test system: Trichosporon asahii; test: Antifungal activity against Trichosporon asahii 1188 after 24 hrs by broth microdilution method; type: functional; conditions: Trichosporon asahii, 1188, 24 h; summary of the method: as §1
[10] = test system: Mycobacterium kansasii; test: Antimycobacterial activity against Mycobacterium kansasii My 235/80 after 14 days; type: functional; conditions: My 235/80, 336 h; summary of the method: as §2
[11] = test system: Escherichia coli; test: Antibacterial activity against Escherichia coli CCM 4517 at 500 micromol/L after 24 to 48 hrs by broth microdilution method; type: functional, organism-based
Summary of the method: (§3)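 Broth microdilution in Mueller–Hinton broth, compounds dissolved in DMSO, tested over a dilution series from 500 downward. MIC taken as ≥95% growth reduction (IC95) versus drug-free control. Benzylpenicillin comparator. Readings at 24 and 48 h.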

[12] = test system: Mycobacterium avium; test: Antimycobacterial activity against isoniazid, rifampicin, ethambutol and ofloxacin-resistant Mycobacterium avium My 330/88 after 21 days; type: functional; conditions: My 330/88, 504 h; summary of the method: as §2
[13] = test system: Staphylococcus aureus; test: Antibacterial activity against Staphylococcus aureus CCM 4516/08 after 24 hrs by broth microdilution method; type: functional; conditions: CCM 4516/08, 24 h; summary of the method: as §3
[14] = test system: Pseudomonas aeruginosa; test: Antibacterial activity against Pseudomonas aeruginosa CCM 1961 at 500 micromol/L after 24 to 48 hrs by broth microdilution method; type: functional, organism-based; summary of the method: as §3
[15] = test system: Staphylococcus aureus; test: Antibacterial activity against methicillin-resistant Staphylococcus aureus H 5996/08 after 48 hrs by broth microdilution method; type: functional; conditions: H 5996/08, 48 h; summary of the method: as §3
[16] = test system: Enterococcus sp.; test: Antibacterial activity against Enterococcus sp. J 14365/08 at 500 micromol/L after 24 to 48 hrs by broth microdilution method; type: functional, organism-based; summary of the method: as §3
[17] = test system: Staphylococcus epidermidis; test: Antibacterial activity against Staphylococcus epidermidis H 6966/08 after 24 hrs by broth microdilution method; type: functional; conditions: H 6966/08, 24 h; summary of the method: as §3
[18] = test system: Mycobacterium kansasii; test: Antimycobacterial activity against Mycobacterium kansasii 6509/96 after 14 days; type: functional; conditions: 6509/96, 336 h; summary of the method: as §2
[19] = test system: Staphylococcus aureus; test: Antibacterial activity against methicillin-resistant Staphylococcus aureus H 5996/08 after 24 hrs by broth microdilution method; type: functional; conditions: H 5996/08, 24 h; summary of the method: as §3
[20] = test system: Trichophyton mentagrophytes; test: Antifungal activity against Trichophyton mentagrophytes 445 after 120 hrs by broth microdilution method; type: functional; conditions: Trichophyton mentagrophytes, 445, 120 h
Summary of the method: (§4)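 Filamentous dermatophyte tested by broth microdilution in RPMI 1640 with glutamine, fluconazole as reference. Value expressed as IC50 relative to growth control. Read at 72 and 120 h.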

[21] = test system: Mycobacterium tuberculosis; test: Antimycobacterial activity against Mycobacterium tuberculosis H37Rv My 331/88 after 14 days; type: functional; conditions: H37Rv My 331/88, 336 h; summary of the method: as §2
[22] = test system: Klebsiella pneumoniae; test: Antibacterial activity against Klebsiella pneumoniae D 11750/08 at 500 micromol/L after 24 to 48 hrs by broth microdilution method; type: functional, organism-based; summary of the method: as §3
[23] = test system: Mycobacterium kansasii; test: Antimycobacterial activity against Mycobacterium kansasii 6509/96 after 7 days; type: functional; conditions: 6509/96, 168 h; summary of the method: as §2
[24] = test system: Lichtheimia corymbifera; test: Antifungal activity against Absidia corymbifera 272 after 24 hrs by broth microdilution method; type: functional; conditions: Lichtheimia corymbifera, 272, 24 h; summary of the method: as §1
[25] = test system: Candida tropicalis; test: Antifungal activity against Candida tropicalis 156 at 500 micromol/L after 24 to 48 hrs by broth microdilution method; type: functional, organism-based; summary of the method: as §1
[26] = test system: Aspergillus fumigatus; test: Antifungal activity against Aspergillus fumigatus 231 after 24 hrs by broth microdilution method; type: functional; conditions: Aspergillus fumigatus, 231, 24 h; summary of the method: as §1
[27] = test system: Klebsiella pneumoniae; test: Antibacterial activity against ESBL-positive Klebsiella pneumoniae J 14368/08 at 500 micromol/L after 24 to 48 hrs by broth microdilution method; type: functional, organism-based; summary of the method: as §3
[28] = test system: Candida albicans; test: Antifungal activity against Candida albicans ATCC 44859 after 48 hrs by broth microdilution method; type: functional; conditions: ATCC 44859, 48 h; summary of the method: as §1
[29] = test system: Pichia kudriavzevii; test: Antifungal activity against Candida krusei E28 after 24 hrs by broth microdilution method; type: functional; conditions: E28, 24 h; summary of the method: as §1
[30] = test system: Trichophyton mentagrophytes; test: Antifungal activity against Trichophyton mentagrophytes 445 after 72 hrs by broth microdilution method; type: functional; conditions: Trichophyton mentagrophytes, 445, 72 h; summary of the method: as §4
[31] = test system: HepG2; test: Cytotoxicity against human HepG2 cells after 24 hrs by CellTiter assay; type: cell-based; conditions: HepG2, 24 h
Summary of the method: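 HepG2 cells (passage 27–33) in MEM with 10% FBS, L-glutamine and NEAA, seeded at 1×10^4 per well. Treated next day with compounds at 0.1–100 µM (or 0.1–25 µmol/L), triplicates, <1% DMSO, for 24 h at 37 °C, 5% CO2. MTS reagent added for 2 h, absorbance read at 490 nm. IC50 taken against untreated (100%) and 10% DMSO (0%) controls.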

[32] = test system: Staphylococcus epidermidis; test: Antibacterial activity against Staphylococcus epidermidis H 6966/08 after 48 hrs by broth microdilution method; type: functional; conditions: H 6966/08, 48 h; summary of the method: as §3
[33] = test system: Mycobacterium tuberculosis; test: Antimycobacterial activity against Mycobacterium tuberculosis H37Rv My 331/88 after 21 days; type: functional; conditions: H37Rv My 331/88, 504 h; summary of the method: as §2
[34] = test system: Mycobacterium kansasii; test: Antimycobacterial activity against Mycobacterium kansasii My 235/80 after 7 days; type: functional; conditions: My 235/80, 168 h; summary of the method: as §2
[35] = test system: Staphylococcus aureus; test: Antibacterial activity against Staphylococcus aureus CCM 4516/08 after 48 hrs by broth microdilution method; type: functional; conditions: CCM 4516/08, 48 h; summary of the method: as §3
[36] = test system: Mycobacterium kansasii; test: Antimycobacterial activity against Mycobacterium kansasii My 235/80 after 21 days; type: functional; conditions: My 235/80, 504 h; summary of the method: as §2

Q: With `CCOP(=O)(OCC)Oc1ccc(Cl)cc1C(=O)Nc1ccc(Br)cc1` as the molecule, how does the MIC50 [1] read?
A: > 500 µM

Q: What about the MIC80 [2] of the same molecule?
A: > 500 µM

Q: And the MIC50 [3]?
A: > 500 µM

Q: What about the MIC80 [4] of the same molecule?
A: > 500 µM

Q: What about the MIC80 [5] of the same molecule?
A: > 500 µM

Q: And the MIC [6]?
A: 8 µM (≈ 3.7 µg/mL)

Q: And the Activity [7]?
A: inactive

Q: What about the MIC [8] of the same molecule?
A: 8 µM (≈ 3.7 µg/mL)

Q: What about the MIC80 [9] of the same molecule?
A: > 500 µM

Q: And the MIC [10]?
A: 8 µM (≈ 3.7 µg/mL)

Q: What about the Activity [11] of the same molecule?
A: inactive

Q: And the MIC [12]?
A: 8 µM (≈ 3.7 µg/mL)

Q: What about the MIC95 [13] of the same molecule?
A: 125 µM (≈ 57.8 µg/mL)

Q: And the Activity [14]?
A: inactive

Q: And the MIC95 [15]?
A: > 500 µM

Q: And the Activity [16]?
A: inactive

Q: And the MIC95 [17]?
A: 125 µM (≈ 57.8 µg/mL)

Q: What about the MIC [18] of the same molecule?
A: 8 µM (≈ 3.7 µg/mL)

Q: What about the MIC95 [19] of the same molecule?
A: > 500 µM

Q: And the MIC50 [20]?
A: 250 µM (≈ 116 µg/mL)

Q: What about the MIC [21] of the same molecule?
A: 2 µM (≈ 0.925 µg/mL)

Q: And the Activity [22]?
A: inactive

Q: And the MIC [23]?
A: 4 µM (≈ 1.85 µg/mL)

Q: What about the MIC50 [24] of the same molecule?
A: > 500 µM

Q: And the Activity [25]?
A: inactive

Q: What about the MIC50 [26] of the same molecule?
A: > 500 µM

Q: What about the Activity [27] of the same molecule?
A: inactive

Q: And the MIC80 [28]?
A: > 500 µM

Q: And the MIC80 [29]?
A: > 500 µM

Q: What about the MIC50 [30] of the same molecule?
A: 250 µM (≈ 116 µg/mL)

Q: And the IC50 [31]?
A: 1.56 µM

Q: What about the MIC95 [32] of the same molecule?
A: 125 µM (≈ 57.8 µg/mL)

Q: And the MIC [33]?
A: 2 µM (≈ 0.925 µg/mL)

Q: What about the MIC [34] of the same molecule?
A: 4 µM (≈ 1.85 µg/mL)

Q: What about the MIC95 [35] of the same molecule?
A: 125 µM (≈ 57.8 µg/mL)

Q: What about the MIC [36] of the same molecule?
A: 8 µM (≈ 3.7 µg/mL)

Q: What does the source list for `CCOP(=O)(OCC)Oc1cc(Cl)ccc1C(=O)Nc1cccc(F)c1`?
A: MIC50 [1]: > 500 µM; MIC80 [2]: > 500 µM; MIC50 [3]: > 500 µM; MIC80 [4]: > 500 µM; MIC80 [5]: > 500 µM; MIC [6]: 16 µM (≈ 6.43 µg/mL); Activity [7]: inactive; MIC [8]: 16 µM (≈ 6.43 µg/mL); MIC80 [9]: > 500 µM; MIC [10]: 16 µM (≈ 6.43 µg/mL); Activity [11]: inactive; MIC [12]: 16 µM (≈ 6.43 µg/mL); MIC95 [13]: 125 µM (≈ 50.2 µg/mL); Activity [14]: inactive; MIC95 [15]: 250 µM (≈ 100 µg/mL); Activity [16]: inactive; MIC95 [17]: 250 µM (≈ 100 µg/mL); MIC [18]: 16 µM (≈ 6.43 µg/mL); MIC95 [19]: 250 µM (≈ 100 µg/mL); MIC50 [20]: 500 µM (≈ 201 µg/mL); MIC [21]: 8 µM (≈ 3.21 µg/mL); Activity [22]: inactive; MIC [23]: 8 µM (≈ 3.21 µg/mL); MIC50 [24]: > 500 µM; Activity [25]: inactive; MIC50 [26]: > 500 µM; Activity [27]: inactive; MIC80 [28]: > 500 µM; MIC80 [29]: > 500 µM; MIC50 [30]: 500 µM (≈ 201 µg/mL); IC50 [31]: 11.2 µM; MIC95 [32]: 250 µM (≈ 100 µg/mL); MIC [33]: 8 µM (≈ 3.21 µg/mL); MIC [34]: 8 µM (≈ 3.21 µg/mL); MIC95 [35]: 250 µM (≈ 100 µg/mL); MIC [36]: 16 µM (≈ 6.43 µg/mL)
